# ChEMBL document CHEMBL1153722, “Design, synthesis, and characterization of peptide-based rab geranylgeranyl transferase inhibitors” (J Med Chem, 2009)
# Square brackets hold non-standard residues; d marks the D form. Peptide text beside a SMILES is read from it. * marks the point of attachment. Hydrocinnamoyl = O=C(CCc1ccccc1)*; Undecanoyl = CCCCCCCCCCC(=O)*; pGlu = O=C1CC[C@@H](C(=O)O)N1; Ac6c = NC1(C(=O)O)CCCCC1; X1 = Fc1ccc(N*)cc1Cl; NHPh = c1ccc(N*)cc1
# Organism: Rattus norvegicus
# Assay: Inhibition of rat recombinant Rab geranylgeranyltransferase at 100 uM in presence of canine Rab7 and rat REP1 NBD-FPP based continuous fluorimetric assay
# Procedure, shortened: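 Continuous fluorometric assay in 96/384-well format: 3 μM Rab7, 3 μM REP1, 9 μM NBD-FPP and 400 nM RabGGTase, with or without inhibitor. […] IC50 was calculated from three independent measurements.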
row,inhibition [%],Structure (SMILES)
1,76,CCCCCCCCCCC(=O)N[C@@H](Cc1c[nH]cn1)C(=O)N[C@@H](Cc1ccccc1)C(=O)N[C@@H](Cc1ccc(O)cc1)C(=O)N(C)OC
2,61,CCCCCCCCCCC(=O)N[C@@H](Cc1c[nH]cn1)C(=O)N[C@@H](Cc1ccccc1)C(=O)N[C@@H](Cc1ccc(O)cc1)C(=O)OCCN
3,74,O=C(CNC(=O)[C@H](Cc1c[nH]cn1)NC(=O)OCc1ccccc1)N[C@@H](Cc1ccc(O)cc1)C(=O)NCC(O)CO (stereo partly drawn)
4,37,CCCCCc1ccccc1CCC(=O)N[C@H](Cc1cnc[nH]1)C(=O)N[C@@H](Cc1ccc(O)cc1)C(=O)N[C@@H](Cc1ccccc1)C(=O)O
5,90,CCCCCCCCCCC(=O)N[C@@H](Cc1ccc(O)cc1)C(=O)N[C@@H](Cc1cnc[nH]1)C(=O)N[C@@H](Cc1ccc(O)cc1)C(=O)O (Undecanoyl-Tyr-His-Tyr-OH)
6,79,CCCCCCCCCCC(=O)N[C@@H](Cc1ccc(O)cc1)C(=O)N[C@@H](Cc1c[nH]cn1)C(=O)N[C@@H](Cc1c[nH]cn1)C(N)=O (Undecanoyl-Tyr-His-His-NH2)
7,94,COC(=O)[C@H](CC(C)C)NC(=O)[C@H](CO)NC(=O)[C@H](Cc1ccccc1)NC(=O)c1ccc(-c2ccccc2)cc1
8,57,COC(=O)[C@H](CC(C)C)NC(=O)[C@H](CO)NC(=O)[C@H](Cc1ccccc1)NC(=O)/C=C/c1ccc(F)cc1
9,94,CCCCCCCCCCCCCC(=O)N[C@@H](Cc1ccc(O)cc1)C(=O)N[C@@H](Cc1ccc(O)cc1)C(=O)N[C@@H](Cc1ccc(O)cc1)C(=O)Nc1ccc(N2CCOCC2)cc1
10,87,CCCCCCCCCCCOc1ccc(C(=O)N[C@@H](Cc2c[nH]cn2)C(=O)N[C@@H](Cc2c[nH]cn2)C(=O)N[C@@H](Cc2c[nH]cn2)C(=O)OC)cc1
11,90,COC(=O)[C@H](CO)NC(=O)[C@H](Cc1ccccc1)NC(=O)[C@H](CO)NC(=O)CCc1ccccc1 (Hydrocinnamoyl-Ser-Phe-Ser-OMe)
12,5,C=CCCCCCCCCCOC(=O)[C@H](CO)NC(=O)CNC(=O)[C@H](Cc1ccccc1)NC(=O)c1coc(-c2ccccc2)n1
13,64,CCCCCCCCCCC(=O)N[C@@H](Cc1c[nH]cn1)C(=O)N[C@@H](Cc1c[nH]cn1)C(=O)N[C@@H](Cc1ccc(O)cc1)C(=O)OC (Undecanoyl-His-His-Tyr-OMe)
14,56,CCCCCCCCCCCOc1ccc(C(=O)N[C@@H](Cc2c[nH]cn2)C(=O)N[C@@H](Cc2ccc(O)cc2)C(=O)N[C@@H](Cc2ccccc2)C(=O)NC2CCCCC2)cc1
15,32,CCCCCCCCCCC(=O)N[C@@H](Cc1ccc(O)cc1)C(=O)N[C@@H](Cc1c[nH]cn1)C(=O)N[C@@H](Cc1c[nH]cn1)C(=O)OC (Undecanoyl-Tyr-His-His-OMe)
16,82,O=C(CNC(=O)[C@H](Cc1c[nH]cn1)NC(=O)OCc1ccccc1)N[C@@H](Cc1ccc(O)cc1)C(=O)Nc1nccs1
17,99,O=C(CNC(=O)[C@H](Cc1c[nH]cn1)NC(=O)c1coc(-c2ccccc2)n1)N[C@@H](Cc1ccc(O)cc1)C(=O)O
18,70,CCCCCCCCCCC(=O)N[C@@H](Cc1c[nH]cn1)C(=O)N[C@@H](Cc1c[nH]cn1)C(=O)N[C@@H](Cc1ccc(O)cc1)C(=O)Nc1ccccn1
19,61,CCCCCCCCCCC(=O)N[C@@H](Cc1ccc(O)cc1)C(=O)N[C@@H](Cc1c[nH]cn1)C(=O)N[C@@H](Cc1ccc(O)cc1)C(=O)OCCN
20,61,O=C(N[C@@H](Cc1cnc[nH]1)C(=O)N[C@@H](Cc1ccccc1)C(=O)N[C@@H](Cc1ccc(O)cc1)C(=O)O)OCc1ccc([N+](=O)[O-])cc1
21,55,O=C(CNC(=O)[C@H](Cc1ccc(O)cc1)NC(=O)c1ccc(F)cc1)N[C@@H](Cc1ccc(O)cc1)C(=O)OCCCl
22,84,O=C(CNC(=O)c1coc(-c2ccccc2)n1)N[C@@H](Cc1c[nH]cn1)C(=O)N[C@@H](Cc1ccccc1)C(=O)O
23,69,COC(=O)[C@H](CC(C)C)NC(=O)[C@H](CO)NC(=O)[C@H](Cc1ccccc1)NC(=O)CCc1ccccc1

# Second part, the compound before the results:
row,Structure (SMILES),inhibition [%]
1,O=C(CNC(=O)c1coc(-c2ccccc2)n1)N[C@@H](Cc1cn(C(c2ccccc2)(c2ccccc2)c2ccccc2)cn1)C(=O)N[C@@H](Cc1cn(C(c2ccccc2)(c2ccccc2)c2ccccc2)cn1)C(=O)O,91
2,O=C(CNC(=O)[C@H](Cc1cn(C(c2ccccc2)(c2ccccc2)c2ccccc2)cn1)NC(=O)c1coc(-c2ccccc2)n1)N[C@@H](Cc1cn(C(c2ccccc2)(c2ccccc2)c2ccccc2)cn1)C(=O)O,95
3,C[C@H](NC(=O)[C@@H](NC(=O)c1ccc(-c2ccccc2)cc1)[C@@H](C)O)C(=O)N[C@@H](CCC(N)=O)C(=O)Nc1ccc(F)c(Cl)c1,100
4,C[C@@H](O)[C@H](NC(=O)C(Br)C(Br)c1ccccc1)C(=O)N[C@@H](Cc1ccccc1)C(=O)N[C@@H](CCC(N)=O)C(=O)OCCCCO (stereo partly drawn),60
5,COC(=O)[C@H](CO)NC(=O)CNC(=O)[C@H](Cc1ccccc1)NC(=O)C1COC(c2ccccc2)=N1 (stereo partly drawn),136
6,CC(C)C[C@H](NC(=O)[C@@H]1CCC(=O)N1)C(=O)N[C@@H](CCCCN)C(=O)NC1(C(=O)Nc2ccc(F)c(Cl)c2)CCCCC1 ([pGlu]LK[Ac6c]-X1),105
7,CCC/C=C\c1ccccc1/C=C/C(=O)N[C@H](Cc1ccc(O)cc1)C(=O)N(C)[C@@H](Cc1ccc(OC)cc1)C(=O)N(C)[C@@H](Cc1ccccc1)C(=O)OCc1c[nH]c(=O)[nH]c1=O,75
8,CCCCCCCCCCCCCC(=O)OC[C@H](NC(=O)[C@@H]1CCCN1C(=O)[C@H](CCC(N)=O)NC(=O)c1coc(-c2ccccc2)n1)C(=O)O,36
9,NC(=O)CC[C@H](NC(=O)[C@H](Cc1ccccc1)NC(=O)CNC(=O)CCc1ccccc1)C(N)=O (Hydrocinnamoyl-Gly-Phe-Gln-NH2),103
10,NC(=O)CC[C@H](NC(=O)[C@H](Cc1ccccc1)NC(=O)CNC(=O)CCc1ccccc1)C(=O)NNc1ccccc1,75
11,C[C@@H](O)[C@H](NC(=O)/C=C/c1ccccc1)C(=O)N[C@@H](Cc1ccccc1)C(=O)N[C@@H](CCC(N)=O)C(=O)OCCCl,81
12,CC[C@H](C)[C@H](NC(=O)c1ccc(-c2ccccc2)cc1)C(=O)N[C@@H](C(=O)N[C@@H](CCC(N)=O)C(=O)NNC(=O)OC)C(C)C,99
13,C[C@@H](O)[C@H](NC(=O)/C=C/c1ccccc1)C(=O)N[C@@H](Cc1ccccc1)C(=O)N[C@@H](CCC(N)=O)C(=O)NCCO,118
14,O=C(CCc1ccccc1)N[C@@H](CO)C(=O)NCC(=O)N[C@@H](CO)C(=O)Nc1ccccc1 (Hydrocinnamoyl-Ser-Gly-Ser-NHPh),93
15,CC(C)C[C@H](NC(=O)[C@@H]1CCCN1C(=O)/C=C/c1ccccc1)C(=O)N[C@@H](Cc1ccccc1)C(=O)NC1CCCCC1,82
16,O=C(CNC(=O)[C@@H]1CCCN1C(=O)c1coc(-c2ccccc2)n1)N[C@@H](Cc1c[nH]cn1)C(=O)Nc1ccc(F)cc1F,87
17,CC#CCOC(=O)[C@H](Cc1ccccc1)NC(=O)[C@H](CC(C)C)NC(=O)[C@@H]1CCCN1C(=O)/C=C/c1ccccc1,107
18,CC[C@H](C)[C@H](NC(=O)c1ccc(-c2ccccc2)cc1)C(=O)N[C@@H](C(=O)N[C@@H](CCC(N)=O)C(N)=O)C(C)C,89
19,O=C(CNC(=O)[C@@H]1CCCN1C(=O)c1coc(-c2ccccc2)n1)N[C@@H](Cc1ccccc1)C(=O)Nc1ccc(F)cc1F,89
20,O=C(CCc1ccc(F)cc1)N[C@@H](Cc1ccc(O)cc1)C(=O)NCC(=O)N[C@@H](Cc1ccc(O)cc1)C(=O)Nc1ccc(F)cc1,80
